Assay results: paper PMC11995693 (Journal of medicinal chemistry, 2025)
Entries after “also recorded” stand apart in the source; their conditions may differ. Where two headings read alike, the source gives them in different places. Values belong to the compound of their own block, whether it stands above or below them.

Key:
[1] = Chemical stability in pH buffers; type: physicochemical
[2] = Oral pharmacokinetics in mice; type: in vivo, C57BL6 mice; details: 100 mg/kg equivalent
[3] = test system: Poly(I:C) + IFNγ stimulated NHEK cells; assay: Poly; type: cell-based, human; details: for inhibition of IFNγ-inducible chemokines (CXCL9, CXCL10, CXCL11): 30–100 μM
How it was run: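 Primary human epidermal keratinocytes were seeded and incubated overnight at 37 °C. They were stimulated with Poly(I:C) (50 μg/mL) plus IFNγ (5 ng/mL), with or without test compound at 1, 10, 30 or 100 μM, for 8 h. RNA was isolated, and TaqMan RT-PCR gave fold changes in IL-6, IFNβ, IL-1β, CXCL9, CXCL10 and CXCL11 expression.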

NHEKs = assay: Screening of TLR3 and IL-6 mRNA expression in NHEKs; type: cell-based, human
C57BL/6 mice = details: cited from earlier work; for hair growth: topical application
[4] = Preliminary toxicity profile of P13, systemic administration; type: in vivo; details: two doses, systemic administration (Figure S2, Table S1)
PAMPA-GIT permeability = type: in vitro ADME
How it was run: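 Stirred PAMPA sandwich with the acceptor-side filter coated in GIT-0 lipid. Donor held test or reference compound at 10 μM in pH 7.4 buffer with 0.2% DMSO, against pH 7.4 sink buffer. Incubated 4 h at room temperature. Donor and acceptor were sampled and quantified by LC-MS/MS. Effective permeability (Pe, cm/s) was calculated from filter area × 70% porosity, phase volumes, incubation and steady-state time, and donor concentrations, with membrane retention factor.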

chemical stability at pH 7.4, in words [1]: complete instability
SMILES: C=C(CC(=O)OCOC(=O)OC(C)C)C(=O)O [Compound P5, 4-(((Isopropoxycarbonyl)oxy)methoxy)-2-methylene-4-oxobutanoic Acid]

intact prodrug in plasma [2]: undetectable
SMILES: C=C(CC(=O)OC)C(=O)OCOC(=O)OC(C)C [Compound P13, 1-(((Isopropoxycarbonyl)oxy)methyl) 4-Methyl 2-Methylenesuccinate]
inhibition of IL-6, in words ([3]; 1–100 μM, 8 h): significant, dose-dependent inhibition | inhibition of IFNγ-inducible chemokines (CXCL9, CXCL10, CXCL11) ([3]; 8 h): over 50% | inhibition of mRNA expression of TLR3 and IL-6 (NHEKs; Figure S1): > 90% | skin concentrations (C57BL/6 mice; topical administration): considerable skin concentrations | hair growth (C57BL/6 mice): significantly promoted hair growth | hair growth (C57BL/6 mice; listed as SCD-153): significant increase in hair growth | hematological changes and weight loss [4]: No hematological changes or weight loss

intact prodrug in plasma [2]: not detectable
SMILES: C=C(CC(=O)OCOC(=O)OC(C)C)C(=O)OCOC(=O)OC(C)C [Compound P2, Bis(((isopropoxycarbonyl)oxy)methyl) 2-Methylenesuccinate]
inhibition of IFNβ, in words ([3]; 1–100 μM, 8 h): dose dependent inhibition | inhibition of IL-6, in words ([3]; 1–100 μM, 8 h): significant, dose-dependent inhibition | inhibition of IFNγ-inducible chemokines (CXCL9, CXCL10, CXCL11) ([3]; 8 h): over 50% | inhibition of mRNA expression of TLR3 and IL-6 (NHEKs; Figure S1): > 90%

permeability in PAMPA, in words (PAMPA-GIT permeability): poor permeability
SMILES: C=C(CC(=O)OC)C(=O)O [Compound 4-MI, 4-methyl itaconate]
effect on TLR3 and IL-6 mRNA / cytokine production, in words (NHEKs; Figure S1): neither 4-MI nor 1A affected the mRNA expression; also recorded: failed to inhibit cytokine production | efficacy in vivo in the alopecia areata model (C57BL/6 mice; compared at equimolar doses): ineffective

Second part, the compound before the results:

SMILES: C=C(CC(=O)OCc1oc(=O)oc1C)C(=O)O [Compound P6, 4-((5-Methyl-2-oxo-1,3-dioxol-4-yl)methoxy)-2-methylene-4-oxobutanoic Acid]
chemical stability at pH 7.4, in words [1]: complete instability

SMILES: C=C(CC(=O)OCOC(=O)C(C)(C)C)C(=O)O [Compound P4, 2-Methylene-4-oxo-4-((pivaloyloxy)methoxy)butanoic Acid]
chemical stability at pH 7.4, in words [1]: complete instability

SMILES: C=C(CC(=O)OCOC(=O)OC(C)C)C(=O)OC [Compound P9, 4-(((Isopropoxycarbonyl)oxy)methyl) 1-Methyl 2-Methylenesuccinate]
effect on IL-1β, in words ([3]; 100 μM): showed effects at 100 μM

SMILES: C=C(CC(=O)OCCCOCCCCCCCCCCCCCCCC)C(=O)O [Compound P7, 4-(3-(Hexadecyloxy)-propoxy)-2-methylene-4-oxobutanoic Acid]
permeation index (Pe) (PAMPA-GIT permeability): 3.21e-06 cm/s

SMILES: C=C(CC(=O)O)C(=O)O [IA, Itaconic acid]
permeability in PAMPA, in words (PAMPA-GIT permeability): poor permeability | effect on TLR3 and IL-6 mRNA / cytokine production, in words (NHEKs; Figure S1): failed to inhibit cytokine production | effect on TLR3 and IL-6 mRNA / cytokine production, in words (NHEKs; Figure S1, listed as 1A): neither 4-MI nor 1A affected the mRNA expression
